Data from ChEMBL document CHEMBL1142613, “Characterization of the major metabolite of sampangine in rats” (J Nat Prod, 2000).
Values after ≈ are worked out from the molar mass of the structure shown. Active and inactive are the calls of the source. No cut-off for these calls is given here.

Experiments:
Candida albicans [1] = assay: Antifungal activity against Candida albicans NIH B311 after 24 hrs by twofold serial dilution method; format: functional
Method in brief: (§1)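 Two-fold serial broth macrodilution. C. albicans was grown in yeast nitrogen broth and incubated 24 h; C. neoformans in Mycophil broth, 48 h; both at 37 °C. MIC taken as the lowest concentration visually inhibiting growth. Footnote notes one test sample was run in Eugon by a microplate method.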

Cryptococcus neoformans [2] = assay: Antifungal activity against Cryptococcus neoformans ATCC 52657 after 48 hrs by twofold serial dilution method; format: functional; conditions: ATCC 52657, 48 h; method in brief: as §1
Candida albicans [3] = assay: Antifungal activity against Candida albicans NIH B311 at 100 ug/mL after 24 hrs by agar well diffusion method; format: functional; conditions: read-out: IZ
Method in brief: (§2)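 Agar well diffusion at a test concentration of 100 µg/mL; activity read as zone of inhibition diameter in mm. C. albicans was grown in yeast nitrogen broth, C. neoformans in Mycophil broth.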

Cryptococcus neoformans [4] = assay: Antifungal activity against Cryptococcus neoformans ATCC 52657 at 100 ug/mL after 48 hrs by bioautography; format: functional; conditions: ATCC 52657, 48 h, read-out: IZ
Method in brief: (§3)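 Bioautography at a test concentration of 100 µg/mL; activity recorded as zone of inhibition in mm. Media were yeast nitrogen broth for C. albicans and Mycophil broth for C. neoformans.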

Candida albicans [5] = assay: Antifungal activity against Candida albicans NIH B311 at 100 ug/mL after 24 hrs by bioautography; format: functional; conditions: read-out: IZ; method in brief: as §3
Cryptococcus neoformans [6] = assay: Antifungal activity against Cryptococcus neoformans ATCC 52657 at 100 ug/mL after 48 hrs by agar well diffusion method; format: functional; conditions: ATCC 52657, 48 h, read-out: IZ; method in brief: as §2
Escherichia coli = assay: Antibacterial activity against Escherichia coli ATCC 10536; format: functional, organism-based
Method in brief: (§4)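 Colorimetric oxidation-reduction broth assay, with Alamar blue dye added as an indicator of the organism's metabolic activity; result expressed as MIC in µg/mL; streptomycin served as positive control.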

Bacillus subtilis = assay: Antibacterial activity against Bacillus subtilis ATCC 6333; format: functional, organism-based; method in brief: as §4
Pseudomonas aeruginosa = assay: Antibacterial activity against Pseudomonas aeruginosa ATCC 15442; format: functional, organism-based; method in brief: as §4
Staphylococcus aureus = assay: Antibacterial activity against Staphylococcus aureus ATCC 6538; format: functional, organism-based; method in brief: as §4

| Compound | MIC (Candida albicans [1]) | MIC (Cryptococcus neoformans [2]) | zone of inhibition at 100 µg/mL (Candida albicans [3]) | zone of inhibition at 100 µg/mL (Cryptococcus neoformans [4]) | zone of inhibition at 100 µg/mL (Candida albicans [5]) | zone of inhibition at 100 µg/mL (Cryptococcus neoformans [6]) | Activity (Escherichia coli) | Activity (Bacillus subtilis) | Activity (Pseudomonas aeruginosa) | Activity (Staphylococcus aureus) |
| --- | --- | --- | --- | --- | --- | --- | --- | --- | --- | --- |
| O=C1c2ccccc2-c2nccc3ccnc1c23 [SAMPANGINE] | 3.12 µg/mL (≈ 13.4 µM) | 0.2 µg/mL (≈ 0.861 µM) | 10 mm | 35 mm | 10 mm | 35 mm |  |  |  |  |
| O=C(O)[C@H]1O[C@@H](Oc2c3c4c(ccnc4c4ccccc24)C=CN3)[C@H](O)[C@@H](O)[C@@H]1O | > 25 µg/mL | > 25 µg/mL | 6 mm | 35 mm |  | 26 mm | inactive | inactive | inactive | inactive |
